ChEMBL document CHEMBL1817556, “Substituted lactam and cyclic azahemiacetals modulate Pseudomonas aeruginosa quorum sensing” (Bioorg Med Chem, 2011)
One block for each compound: values may come before it.

What was measured:
[1] = target: T1, Acyl-homoserine-lactone synthase (Pseudomonas aeruginosa (strain ATCC 15692 / PAO1 / 1C / PRS 101 / LMG12228)) (UniProt P33883); assay: Modulation of Pseudomonas aeruginosa lacZ-fused lasI expressed in Escherichia coli DH5alpha co-expressing pBAD-lasR assessed as 3-oxo-C12-AHL-induced effect at 0.50 mM after 3 hrs by beta-galactosidase assay relative to control
T1 sequence (whole entry): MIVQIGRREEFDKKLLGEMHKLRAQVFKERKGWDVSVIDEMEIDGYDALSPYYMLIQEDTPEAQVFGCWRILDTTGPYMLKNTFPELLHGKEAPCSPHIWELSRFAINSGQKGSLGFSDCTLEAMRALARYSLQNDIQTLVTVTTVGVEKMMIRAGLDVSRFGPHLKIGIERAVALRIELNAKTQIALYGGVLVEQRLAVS
Procedure, shortened: (§1)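 E. coli DH5α carrying pSC11 (PlasI-lacZ translational fusion) and pJN105L (PBAD-lasR) was grown overnight in LB with ampicillin (100 μg/ml) and gentamicin (15 μg/ml), then diluted to OD600 0.150. Arabinose (0.2% w/v), 3-oxo-C12-AHL (2 μM) and test compound or DMSO were added. Cultures were shaken 3 h at 37 °C. β-Galactosidase activity was read in Miller units and expressed as % of the solvent sample. Triplicates per biological replicate, repeated at least twice; paired two-tailed t-test.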

[2] = target: 3-(3-hydroxydecanoyloxy)decanoate synthase (Pseudomonas aeruginosa (strain ATCC 15692 / PAO1 / 1C / PRS 101 / LMG12228)) (UniProt Q51559); assay: Modulation of Pseudomonas aeruginosa lacZ-fused rhlA expressed in Escherichia coli DH5alpha co-expressing Ptac-rhlR assessed as C4-AHL-induced effect at 0.66 mM after 4 hrs by beta-galactosidase assay relative to control
Procedure, shortened: (§2)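 E. coli DH5α carrying pECP61.5 (Ptac-rhlR, PrhlA-lacZ), grown overnight in LB with ampicillin 100 μg/ml and diluted to OD600 0.150. At OD600 1.0, 1 mM IPTG, 2 μM C4-HSL and compound or DMSO were added. Cultures were shaken 4 h at 37 °C, then β-galactosidase was read in Miller units. Activity is % of solvent sample, from triplicates per biological replicate, with at least two repeats.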

[3] = target: T1, Acyl-homoserine-lactone synthase (Pseudomonas aeruginosa (strain ATCC 15692 / PAO1 / 1C / PRS 101 / LMG12228)); assay: Modulation of Pseudomonas aeruginosa lacZ-fused lasI expressed in Escherichia coli DH5alpha co-expressing pBAD-lasR assessed as 3-oxo-C12-AHL-induced effect at 0.66 mM after 3 hrs by beta-galactosidase assay relative to control; procedure, shortened: as §1
[4] = target: 3-(3-hydroxydecanoyloxy)decanoate synthase (Pseudomonas aeruginosa (strain ATCC 15692 / PAO1 / 1C / PRS 101 / LMG12228)) (UniProt Q51559); assay: Modulation of Pseudomonas aeruginosa lacZ-fused rhlA expressed in Escherichia coli DH5alpha co-expressing Ptac-rhlR assessed as C4-AHL-induced effect at 0.33 mM after 4 hrs by beta-galactosidase assay relative to control
Procedure, shortened: (§3)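 rhl reporter: E. coli DH5α carrying pECP61.5 (Ptac-rhlR, PrhlA-lacZ) was grown overnight in LB with ampicillin (100 μg/ml) only, then diluted to OD600 0.150. It was induced with 1 mM IPTG, and 2 μM C4-HSL plus compound or DMSO were added at OD600 1.0. Cultures were shaken 4 h at 37 °C. β-Galactosidase activity was read in Miller units as % of the solvent sample. Triplicates per biological replicate, at least two repeats; paired two-tailed t-test.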

[5] = target: 3-(3-hydroxydecanoyloxy)decanoate synthase (Pseudomonas aeruginosa (strain ATCC 15692 / PAO1 / 1C / PRS 101 / LMG12228)) (UniProt Q51559); assay: Modulation of Pseudomonas aeruginosa lacZ-fused rhlA expressed in Escherichia coli DH5alpha co-expressing Ptac-rhlR assessed as C4-AHL-induced effect at 0.50 mM after 4 hrs by beta-galactosidase assay relative to control; procedure, shortened: as §3
[6] = target: 3-(3-hydroxydecanoyloxy)decanoate synthase (Pseudomonas aeruginosa (strain ATCC 15692 / PAO1 / 1C / PRS 101 / LMG12228)) (UniProt Q51559); assay: Modulation of Pseudomonas aeruginosa lacZ-fused rhlA expressed in Escherichia coli DH5alpha co-expressing Ptac-rhlR assessed as C4-AHL-induced effect at 0.17 mM after 4 hrs by beta-galactosidase assay relative to control; procedure, shortened: as §3
[7] = target: T1, Acyl-homoserine-lactone synthase (Pseudomonas aeruginosa (strain ATCC 15692 / PAO1 / 1C / PRS 101 / LMG12228)); assay: Modulation of Pseudomonas aeruginosa lacZ-fused lasI expressed in Escherichia coli DH5alpha co-expressing pBAD-lasR assessed as 3-oxo-C12-AHL-induced effect at 0.33 mM after 3 hrs by beta-galactosidase assay relative to control; procedure, shortened: as §1
[8] = target: T1, Acyl-homoserine-lactone synthase (Pseudomonas aeruginosa (strain ATCC 15692 / PAO1 / 1C / PRS 101 / LMG12228)); assay: Modulation of Pseudomonas aeruginosa lacZ-fused lasI expressed in Escherichia coli DH5alpha co-expressing pBAD-lasR assessed as 3-oxo-C12-AHL-induced effect at 0.17 mM after 3 hrs by beta-galactosidase assay relative to control; procedure, shortened: as §1
[9] = target: T2, Transcriptional activator protein LasR (Pseudomonas aeruginosa (strain ATCC 15692 / PAO1 / 1C / PRS 101 / LMG12228), UniProt P25084); assay: Inhibition of Pseudomonas aeruginosa LasR
T2 sequence (P25084 whole entry): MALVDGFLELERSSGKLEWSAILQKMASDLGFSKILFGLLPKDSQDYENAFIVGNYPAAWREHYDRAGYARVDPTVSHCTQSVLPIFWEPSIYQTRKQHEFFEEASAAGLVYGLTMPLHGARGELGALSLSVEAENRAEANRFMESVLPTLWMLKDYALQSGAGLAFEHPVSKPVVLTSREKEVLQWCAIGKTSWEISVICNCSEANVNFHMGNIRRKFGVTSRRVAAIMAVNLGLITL

[10] = target: T1, Acyl-homoserine-lactone synthase (Pseudomonas aeruginosa (strain ATCC 15692 / PAO1 / 1C / PRS 101 / LMG12228)); assay: Modulation of Pseudomonas aeruginosa lacZ-fused lasI expressed in Escherichia coli DH5alpha co-expressing pBAD-lasR assessed as 3-oxo-C12-AHL-induced effect at 0.40 mM after 3 hrs by beta-galactosidase assay relative to control; procedure, shortened: as §1
[11] = target: 3-(3-hydroxydecanoyloxy)decanoate synthase (Pseudomonas aeruginosa (strain ATCC 15692 / PAO1 / 1C / PRS 101 / LMG12228)) (UniProt Q51559); assay: Modulation of Pseudomonas aeruginosa lacZ-fused rhlA expressed in Escherichia coli DH5alpha co-expressing Ptac-rhlR assessed as C4-AHL-induced effect at 0.40 mM after 4 hrs by beta-galactosidase assay relative to control; procedure, shortened: as §3
[12] = target: 3-(3-hydroxydecanoyloxy)decanoate synthase (Pseudomonas aeruginosa (strain ATCC 15692 / PAO1 / 1C / PRS 101 / LMG12228)) (UniProt Q51559); assay: Modulation of Pseudomonas aeruginosa lacZ-fused rhlA expressed in Escherichia coli DH5alpha co-expressing Ptac-rhlR assessed as C4-AHL-induced effect at 0.20 mM after 4 hrs by beta-galactosidase assay relative to control; procedure, shortened: as §3
[13] = target: T1, Acyl-homoserine-lactone synthase (Pseudomonas aeruginosa (strain ATCC 15692 / PAO1 / 1C / PRS 101 / LMG12228)); assay: Modulation of Pseudomonas aeruginosa lacZ-fused lasI expressed in Escherichia coli DH5alpha co-expressing pBAD-lasR assessed as 3-oxo-C12-AHL-induced effect at 0.60 mM after 3 hrs by beta-galactosidase assay relative to control; procedure, shortened: as §1
[14] = target: T1, Acyl-homoserine-lactone synthase (Pseudomonas aeruginosa (strain ATCC 15692 / PAO1 / 1C / PRS 101 / LMG12228)); assay: Modulation of Pseudomonas aeruginosa lacZ-fused lasI expressed in Escherichia coli DH5alpha co-expressing pBAD-lasR assessed as 3-oxo-C12-AHL-induced effect at 0.20 mM after 3 hrs by beta-galactosidase assay relative to control; procedure, shortened: as §1
[15] = target: 3-(3-hydroxydecanoyloxy)decanoate synthase (Pseudomonas aeruginosa (strain ATCC 15692 / PAO1 / 1C / PRS 101 / LMG12228)) (UniProt Q51559); assay: Modulation of Pseudomonas aeruginosa lacZ-fused rhlA expressed in Escherichia coli DH5alpha co-expressing Ptac-rhlR assessed as C4-AHL-induced effect at 0.80 mM after 4 hrs by beta-galactosidase assay relative to control; procedure, shortened: as §2
[16] = target: 3-(3-hydroxydecanoyloxy)decanoate synthase (Pseudomonas aeruginosa (strain ATCC 15692 / PAO1 / 1C / PRS 101 / LMG12228)) (UniProt Q51559); assay: Modulation of Pseudomonas aeruginosa lacZ-fused rhlA expressed in Escherichia coli DH5alpha co-expressing Ptac-rhlR assessed as C4-AHL-induced effect at 0.60 mM after 4 hrs by beta-galactosidase assay relative to control; procedure, shortened: as §2
[17] = target: T1, Acyl-homoserine-lactone synthase (Pseudomonas aeruginosa (strain ATCC 15692 / PAO1 / 1C / PRS 101 / LMG12228)); assay: Modulation of Pseudomonas aeruginosa lacZ-fused lasI expressed in Escherichia coli DH5alpha co-expressing pBAD-lasR assessed as 3-oxo-C12-AHL-induced effect at 0.80 mM after 3 hrs by beta-galactosidase assay relative to control; procedure, shortened: as §1
[18] = target: T1, Acyl-homoserine-lactone synthase (Pseudomonas aeruginosa (strain ATCC 15692 / PAO1 / 1C / PRS 101 / LMG12228)); assay: Modulation of Pseudomonas aeruginosa lacZ-fused lasI expressed in Escherichia coli DH5alpha co-expressing pBAD-lasR assessed as 3-oxo-C12-AHL-induced effect at 0.70 mM after 3 hrs by beta-galactosidase assay relative to control; procedure, shortened: as §1
[19] = target: T1, Acyl-homoserine-lactone synthase (Pseudomonas aeruginosa (strain ATCC 15692 / PAO1 / 1C / PRS 101 / LMG12228)); assay: Modulation of Pseudomonas aeruginosa lacZ-fused lasI expressed in Escherichia coli DH5alpha co-expressing pBAD-lasR assessed as 3-oxo-C12-AHL-induced effect at 0.23 mM after 3 hrs by beta-galactosidase assay relative to control; procedure, shortened: as §1
[20] = target: T1, Acyl-homoserine-lactone synthase (Pseudomonas aeruginosa (strain ATCC 15692 / PAO1 / 1C / PRS 101 / LMG12228)); assay: Modulation of Pseudomonas aeruginosa lacZ-fused lasI expressed in Escherichia coli DH5alpha co-expressing pBAD-lasR assessed as 3-oxo-C12-AHL-induced effect at 0.93 mM after 3 hrs by beta-galactosidase assay relative to control; procedure, shortened: as §1
[21] = target: 3-(3-hydroxydecanoyloxy)decanoate synthase (Pseudomonas aeruginosa (strain ATCC 15692 / PAO1 / 1C / PRS 101 / LMG12228)) (UniProt Q51559); assay: Modulation of Pseudomonas aeruginosa lacZ-fused rhlA expressed in Escherichia coli DH5alpha co-expressing Ptac-rhlR assessed as C4-AHL-induced effect at 0.93 mM after 4 hrs by beta-galactosidase assay relative to control; procedure, shortened: as §2
[22] = target: 3-(3-hydroxydecanoyloxy)decanoate synthase (Pseudomonas aeruginosa (strain ATCC 15692 / PAO1 / 1C / PRS 101 / LMG12228)) (UniProt Q51559); assay: Modulation of Pseudomonas aeruginosa lacZ-fused rhlA expressed in Escherichia coli DH5alpha co-expressing Ptac-rhlR assessed as C4-AHL-induced effect at 0.47 mM after 4 hrs by beta-galactosidase assay relative to control; procedure, shortened: as §3
[23] = target: T1, Acyl-homoserine-lactone synthase (Pseudomonas aeruginosa (strain ATCC 15692 / PAO1 / 1C / PRS 101 / LMG12228)); assay: Modulation of Pseudomonas aeruginosa lacZ-fused lasI expressed in Escherichia coli DH5alpha co-expressing pBAD-lasR assessed as 3-oxo-C12-AHL-induced effect at 0.47 mM after 3 hrs by beta-galactosidase assay relative to control; procedure, shortened: as §1
[24] = target: 3-(3-hydroxydecanoyloxy)decanoate synthase (Pseudomonas aeruginosa (strain ATCC 15692 / PAO1 / 1C / PRS 101 / LMG12228)) (UniProt Q51559); assay: Modulation of Pseudomonas aeruginosa lacZ-fused rhlA expressed in Escherichia coli DH5alpha co-expressing Ptac-rhlR assessed as C4-AHL-induced effect at 0.23 mM after 4 hrs by beta-galactosidase assay relative to control; procedure, shortened: as §3
[25] = target: 3-(3-hydroxydecanoyloxy)decanoate synthase (Pseudomonas aeruginosa (strain ATCC 15692 / PAO1 / 1C / PRS 101 / LMG12228)) (UniProt Q51559); assay: Modulation of Pseudomonas aeruginosa lacZ-fused rhlA expressed in Escherichia coli DH5alpha co-expressing Ptac-rhlR assessed as C4-AHL-induced effect at 0.70 mM after 4 hrs by beta-galactosidase assay relative to control; procedure, shortened: as §2

Structure (SMILES): CCCCCCSC[C@H]1NC(O)[C@H](O)[C@@H]1O (mixture of isomers)
Activity [10]: 68%
Activity [11]: 105%
Activity [12]: 94%
Activity [13]: 51%
Activity [14]: 84%
Activity [15]: 116%
Activity [16]: 109%
Activity [17]: 42%

Structure (SMILES): CCCCCCSC[C@@H]1CCC(=O)N1
Activity [18]: 74%
Activity [19]: 106%
Activity [20]: 61%
Activity [21]: 145%
Activity [22]: 126%
Activity [23]: 87%
Activity [24]: 126%
Activity [25]: 130%

Now from value to compound:

Activity [1]: 45%
Activity [2]: 96%
Activity [3]: 34%
Activity [4]: 93%
Activity [5]: 91%
Activity [6]: 98%
Activity [7]: 56%
Activity [8]: 72%
Structure (SMILES): CCCCCCCCCCCCSC[C@@H]1CCC(O)N1 (mixture of isomers)

IC50 [9]: 40 nM
Structure (SMILES): CCCCCCCCCCCC(=O)N[C@H]1CCOC1=O

IC50 [9]: 40 nM
Structure (SMILES): CCCCCCCCCCCC(=O)N[C@H]1CCSC1=O
